Measured values: ChEMBL document CHEMBL4665829, “Synthesis, Structure-Activity Relationship, and Antimalarial Efficacy of 6-Chloro-2-arylvinylquinolines” (J Med Chem, 2020)
Calls of active or inactive are those of the source. The calls are words filed in the database; no cut-off is given here.

Key:
[1] = Intrinsic clearance in mouse liver microsomes assessed as parent compound at 1 uM after 60 mins in presence of NADPH by LC-MS analysis; type: ADME, Microsome
Summary of the method: (§1)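 Mouse liver microsomes (0.5 mg/mL final protein) in 0.1 M phosphate, pH 7.4, with compound at 1 μM, 37 °C with shaking. Aliquots were quenched in cold acetonitrile and centrifuged; LC–MS gave parent peak area at 60 min relative to 0 min.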

[2] = Half life in mouse liver microsomes at 1 uM after 60 mins in presence of NADPH by LC-MS analysis; type: ADME, Microsome; conditions: 1 h; summary of the method: as §1
HepG2 = experiment: Cytotoxicity against human HepG2 cells assessed as reduction in cell viability after 48 hrs by MTS assay; type: cell-based; conditions: HepG2, 48 h
Summary of the method: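 HepG2 cells were seeded at 2250 per well and grown 24 h at 37 °C, 5% CO₂. Serial dilutions starting at 25 μM were added for a further 48 h. MTS was then added for 3 h at 37 °C and absorbance read at 490 nm. EC₅₀ came from nonlinear dose–response fits.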

Plasmodium falciparum [3] = experiment: Potency index, ratio of EC50 for UCF501 to test compound EC50 for antiplasmodial activity against chloroquine-resistant Plasmodium falciparum Dd2 infected in human erythrocytes assessed as reduction in microbial growth after 72 hrs by SYBR green I staining based fluorescence assay; type: functional, Erythrocyte
Summary of the method: (§2)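 SYBR Green I assay: twofold serial dilutions on P. falciparum cultures at 1% parasitemia, 1% hematocrit, 37 °C, 5% CO₂, 72 h, max 0.1% DMSO. DMSO and CQ as growth and inhibition controls. Plates frozen at −80 °C, thawed, lysed in Tris/saponin/EDTA/Triton buffer with 0.01% SYBR Green I, 1 h dark at room temperature. Fluorescence read at 485 ex/530 em. EC50 by nonlinear dose–response fit.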

Hemozoin = experiment: Inhibition of beta-hematin formation after 16 hrs by inverted microscopic analysis; conditions: dose microM 12.5-200, time 16.0 hrs
Summary of the method: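 Hemin (2 mM stock in 0.1 M NaOH; 100 μM final), propionate buffer pH 5.2 and sonicated phosphatidylcholine were incubated with a compound concentration series for 16 h at 37 °C with gentle shaking. Crystals were imaged by inverted microscope before quenching with 7.5% SDS in bicarbonate, pH 9.1. Free hemin was measured at 405 nm against a 0–16 μM calibration. Three independent experiments.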

[4] = Resistant index, ratio of EC50 for antiplasmodial activity against chloroquine-resistant Plasmodium falciparum Dd2 to antiplasmodial activity against chloroquine-sensitive Plasmodium falciparum 3D7; type: functional
Plasmodium falciparum [5] = experiment: Antiplasmodial activity against synchronous gametocyte late stage of Plasmodium falciparum 3D7 harboring luc7 incubated for 72 hrs by ONE-Glo luciferase assay; type: functional, organism-based; conditions: 3D7, 72 h
Summary of the method: (§3)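 Gametocytes of P. falciparum 3D7 luc7 induced by nutrient starvation, cultured in heparin medium to remove asexual stages, Percoll-purified as early (II–III) or late (IV–V) stage. 50,000 gametocytes/well exposed 72 h to a 19-point gradient, 0.038 nM–10 μM. ONE-Glo luciferase read after 5 min. EC50 by nonlinear curve fit; three experiments.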

Plasmodium berghei [6] = experiment: Antiplasmodial activity against Plasmodium berghei ANKA expressing luciferase infected in Swiss Webster mouse at 25 mg/kg, po for 5 days using monophosphate salt form of compound by luminescence based assay; type: functional, organism-based; conditions: time 5.0 day
Summary of the method: (§4)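 Female Swiss Webster mice got 10³ RBC infected with luciferase-expressing P. berghei ANKA. From 48 h post-infection, groups of five were gavaged once daily for 5 days in 2% methylcellulose/0.5% Tween 80, against a vehicle control. On day 7, mice received 150 mg/kg D-luciferin in PBS, and bioluminescence was imaged by IVIS as a measure of parasite load.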

Plasmodium berghei [7] = experiment: Antiplasmodial activity against Plasmodium berghei ANKA expressing luciferase infected in Swiss Webster mouse at 100 mg/kg, po for 5 days using monophosphate salt form of compound by luminescence based assay; type: functional, organism-based; conditions: time 5.0 day; summary of the method: as §4
Plasmodium falciparum [8] = experiment: Antiplasmodial activity against chloroquine-sensitive Plasmodium falciparum 3D7 infected in human erythrocytes assessed as reduction in microbial growth after 72 hrs by SYBR green I staining based fluorescence assay; type: functional, organism-based; conditions: 3D7, Erythrocyte; summary of the method: as §2
[9] = Selectivity index, ratio of EC50 for cytotoxicity against human HepG2 cells to antiplasmodial activity against chloroquine-resistant Plasmodium falciparum Dd2; type: toxicity, cell-based; conditions: read-out: Ratio EC50
Plasmodium falciparum [10] = experiment: Antiplasmodial activity against synchronous gametocyte early stage of Plasmodium falciparum 3D7 harboring luc7 incubated for 72 hrs by ONE-Glo luciferase assay; type: functional, organism-based; conditions: 3D7, 72 h; summary of the method: as §3
Plasmodium falciparum [11] = experiment: Parasiticidal activity against chloroquine-resistant Plasmodium falciparum Dd2 infected in RBC assessed as reduction in parasitemia at 5 times of EC50 incubated for 6 to 48 hrs followed by compound washout and then incubated for 96 hrs by Giemsa staining based microscopic analysis; type: functional, organism-based; conditions: time hrs 6-48
Summary of the method: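 Controls: 0.15% DMSO, DHA 50 nM, atovaquone 6.6 nM. Drug removed by three RPMI washes, then parasitemia followed daily for 96 h by Giemsa thin smears. Three independent biological replicates.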

Plasmodium falciparum [12] = experiment: Antiplasmodial activity against chloroquine-resistant Plasmodium falciparum Dd2 infected in human erythrocytes assessed as reduction in microbial growth after 72 hrs by SYBR green I staining based fluorescence assay; type: functional, organism-based; conditions: Dd2, Erythrocyte; summary of the method: as §2
[13] = Stability of compound in mouse liver microsomes assessed as parent compound remaining at 1 uM after 60 mins in presence of NADPH by LC-MS analysis; type: ADME, Microsome; conditions: 1 h; summary of the method: as §1
Plasmodium falciparum [14] = experiment: Antiplasmodial activity against late trophozoite synchronized chloroquine-resistant Plasmodium falciparum Dd2 reduction in microbial growth at 5 times of EC50 after 12 hrs by Giemsa staining-based microscopic analysis; type: functional, organism-based
Summary of the method: (§5)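 Dd2 cultures tightly synchronized by magnetic separation and sorbitol were dosed at 5 × EC50 at 6, 18, 30 or 42 h post-invasion. Controls: DHA 50 nM, atovaquone 6.6 nM, DMSO 0.1%. Sampled every 12 h for Giemsa thin smears and for flow cytometry: glutaraldehyde/paraformaldehyde fixation, Triton permeabilization, RNAse, 500 nM YOYO-1, 500,000 events/sample. Three independent biological replicates.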

Plasmodium falciparum [15] = experiment: Antiplasmodial activity against late trophozoite synchronized chloroquine-resistant Plasmodium falciparum Dd2 reduction in microbial growth at 5 times of EC50 after 12 hrs by YOYO-1 staining-based flow cytometric analysis; type: functional, organism-based; summary of the method: as §5

## CN(C)CCNc1cc(/C=C/c2ccc(F)cc2)nc2ccc(Cl)cc12
[1]
  CLH: 25.1 µL/min/mg
[2]
  t1/2: 55.2 min
HepG2
  EC50: 5330 nM
Plasmodium falciparum [3]
  Ratio EC50: 14
Hemozoin
  inhibition: Dose-dependent effect
[4]
  Ratio EC50: 0.6
Plasmodium falciparum [5]
  EC50: 2050 nM
Plasmodium berghei [6]
  Activity: Active
Plasmodium berghei [7]
  Activity: Active
Plasmodium falciparum [8]
  EC50: 8.7 nM
[9]
  selectivity ratio: 1110
Plasmodium falciparum [10]
  EC50: 591 nM
Plasmodium falciparum [11]
  Activity: Active
Plasmodium falciparum [12]
  EC50: 4.8 nM
[13]
  Stabilty: 47.1%
Plasmodium falciparum [14]
  Activity: Active
Plasmodium falciparum [15]
  Activity: Active
